Source: ChEMBL document CHEMBL3392971, “Design and synthesis of protein kinase C epsilon selective diacylglycerol lactones (DAG-lactones)” (Eur J Med Chem, 2015)

What was measured:
[1] = target: T1, Protein kinase C alpha type (Homo sapiens, UniProt P17252); test: Displacement of [20-3H] phorbol 12, 13-dibutylate from recombinant PKCalpha (unknown origin) in presence of 100 ug/ml 100% phosphatidylserine
Homo sapiens [2] = species on record: Homo sapiens; test: Selectivity index, ratio of Ki for recombinant PKCalpha (unknown origin) in presence of 100 ug/ml 100% phosphatidylserine to Ki for recombinant PKCepsilon (unknown origin) in presence of 100 ug/ml 100% phosphatidylserine
[3] = Lipophilicity, log P of the compound; format: physicochemical; conditions: octanol/water
[4] = target: T1, Protein kinase C alpha type; test: Displacement of [20-3H] phorbol 12, 13-dibutylate from recombinant PKCalpha (unknown origin) in presence of nuclear membrane mimetic lipid mixture; format: cell membranes
[5] = target: T2, Protein kinase C epsilon type (Homo sapiens, UniProt Q02156); test: Displacement of [20-3H] phorbol 12, 13-dibutylate from recombinant PKCepsilon (unknown origin) in presence of 100 ug/ml 100% phosphatidylserine
T2 sequence (Q02156 whole entry): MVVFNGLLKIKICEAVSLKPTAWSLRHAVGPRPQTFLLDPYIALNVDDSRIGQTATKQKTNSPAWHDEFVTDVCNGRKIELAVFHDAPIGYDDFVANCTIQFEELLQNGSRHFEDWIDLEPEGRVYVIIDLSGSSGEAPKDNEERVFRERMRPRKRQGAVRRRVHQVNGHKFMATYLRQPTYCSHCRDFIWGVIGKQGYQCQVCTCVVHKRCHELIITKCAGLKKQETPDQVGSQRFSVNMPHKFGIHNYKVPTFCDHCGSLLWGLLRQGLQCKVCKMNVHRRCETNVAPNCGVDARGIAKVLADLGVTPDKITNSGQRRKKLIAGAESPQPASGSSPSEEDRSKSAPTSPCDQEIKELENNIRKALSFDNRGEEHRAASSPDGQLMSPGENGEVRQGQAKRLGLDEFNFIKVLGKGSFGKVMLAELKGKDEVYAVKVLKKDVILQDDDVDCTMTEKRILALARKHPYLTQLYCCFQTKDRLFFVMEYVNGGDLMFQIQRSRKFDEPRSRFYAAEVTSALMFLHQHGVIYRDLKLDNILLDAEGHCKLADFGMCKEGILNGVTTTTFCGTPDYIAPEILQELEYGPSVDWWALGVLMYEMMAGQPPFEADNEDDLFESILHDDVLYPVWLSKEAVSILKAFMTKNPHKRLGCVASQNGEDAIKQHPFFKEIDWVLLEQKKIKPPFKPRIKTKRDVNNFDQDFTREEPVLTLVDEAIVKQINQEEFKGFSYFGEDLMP

Homo sapiens [6] = species on record: Homo sapiens; test: Selectivity index, ratio of Ki for recombinant PKCalpha (unknown origin) in presence of nuclear membrane mimetic lipid mixture to Ki for recombinant PKCepsilon (unknown origin) in presence of nuclear membrane mimetic lipid mixture; format: cell membranes
In short: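 Ki values for recombinant PKC-alpha and PKC-epsilon were each measured by competition with [20-3H]PDBu in the nuclear-membrane-mimetic lipid mix (POPC/POPE/POPS/POPI/cholesterol 61:21:4:7:6). The ratio is PKC-alpha Ki divided by PKC-epsilon Ki.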

[7] = target: T2, Protein kinase C epsilon type; test: Displacement of [20-3H] phorbol 12, 13-dibutylate from recombinant PKCepsilon (unknown origin) in presence of nuclear membrane mimetic lipid mixture; format: cell membranes

| Structure (SMILES) | Ki [1] [nM] | Ratio Ki (Homo sapiens [2]) | logP [3] | Ki [4] [nM] | Ki [5] [nM] | Ratio Ki (Homo sapiens [6]) | Ki [7] [nM] | logP ([3]; read-out: logP) |
| --- | --- | --- | --- | --- | --- | --- | --- | --- |
| CCCCCC1CC1CC1CC1CCCCCCC/C=C1/CC(CO)(COC(=O)C(C)(C)C)OC1=O (configuration not stated) | 33.1 | 2.2 | 9.15 | 73 | 15.2 | 1.2 | 58.8 | – |
| CCCCCCCCCCCCCCCCCC(=O)OCC1(CO)C/C(=C\CC(C)C)C(=O)O1 (configuration not stated) | 30.8 | 2.7 | – | 99 | 11.4 | 2.1 | 47 | 8.72 |
| CCCCCC1CC1CC1CC1CCCCCCCC(=O)OCC1(CO)C/C(=C/CC(C)C)C(=O)O1 (configuration not stated) | 15.4 | 1.6 | 9.19 | 44 | 9.8 | 1.4 | 30.7 | – |
| CCCCCC1OC1CC1OC1CCCCCCCC(=O)OCC1(CO)C/C(=C/CC(C)C)C(=O)O1 (configuration not stated) | 16.5 | 1 | – | 103 | 16.3 | 1.6 | 63 | 5.69 |
| CC(C)C/C=C1\CC(CO)(COC(=O)CC(CC(C)C)CC(C)C)OC1=O (configuration not stated) | 2.78 | 2.3 | – | 15.4 | 1.21 | 5.1 | 3 | 5.06 |
| CCCCCC1CC1CC1CC1CCCCCCCC(=O)OCC1(CO)C/C(=C\CC(C)C)C(=O)O1 (configuration not stated) | 10.2 | 1.9 | 9.19 | 60 | 5.5 | 3 | 19.8 | – |
| CCCCCC1OC1CC1OC1CCCCCCCC(=O)OCC1(CO)C/C(=C\CC(C)C)C(=O)O1 (configuration not stated) | 13.2 | 1.8 | – | 116 | 7.46 | 6.9 | 16.9 | 5.69 |
| CC(C)CC(C/C=C1\CC(CO)(COC(=O)C(C)(C)C)OC1=O)CC(C)C (configuration not stated) | 8.3 | 8.1 | – | 46 | 1.03 | 32.2 | 1.43 | – |
| CCCCCC1CC1CC1CC1CCCCCCC/C=C1\CC(CO)(COC(=O)C(C)(C)C)OC1=O (configuration not stated) | 26.7 | 3.2 | 9.15 | 110 | 8.3 | 2.7 | 41 | – |
| CC(C)C/C=C1/CC(CO)(COC(=O)CC(CC(C)C)CC(C)C)OC1=O (configuration not stated) | 4.74 | 2 | – | 57 | 2.37 | 3.6 | 15.6 | 5.06 |

Continued, values first:

| Ki [1] [nM] | Ratio Ki (Homo sapiens [2]) | logP [3] | Ki [4] [nM] | Ki [5] [nM] | Ratio Ki (Homo sapiens [6]) | Ki [7] [nM] | logP ([3]; read-out: logP) | Structure (SMILES) |
| --- | --- | --- | --- | --- | --- | --- | --- | --- |
| 8.7 | 1.8 | – | 43.8 | 4.79 | 4.8 | 9.1 | 8.01 | CCCCCCCCC#CCCCCCCCC(=O)OCC1(CO)C/C(=C\CC(C)C)C(=O)O1 (configuration not stated) |
| 7.05 | 0.6 | – | 26.2 | 12.2 | 1.3 | 19.5 | 8.29 | CCCCCC=CCC=CCCCCCCCC(=O)OCC1(CO)C/C(=C/CC(C)C)C(=O)O1 (configuration not stated) |
| 8.26 | 2 | – | 25.7 | 4.1 | 4.9 | 5.2 | 8.25 | CCCCC/C=C\C/C=C\CCCCCCC/C=C1\CC(CO)(COC(=O)C(C)(C)C)OC1=O (configuration not stated) |
| 43.9 | 2.3 | – | 106 | 19.3 | 3.1 | 34 | 8.72 | CCCCCCCCCCCCCCCCCC(=O)OCC1(CO)C/C(=C/CC(C)C)C(=O)O1 (configuration not stated) |
| 8.31 | 1.6 | – | 60.8 | 5.24 | 4.8 | 12.8 | 7.82 | CCCCCCC#CC#CCCCCCCCC(=O)OCC1(CO)C/C(=C\CC(C)C)C(=O)O1 (configuration not stated) |
| 4.33 | 2 | – | 24.7 | 2.14 | 1.9 | 13.1 | 8.29 | CCCCCC=CCC=CCCCCCCCC(=O)OCC1(CO)C/C(=C\CC(C)C)C(=O)O1 (configuration not stated) |
| 7.2 | 1.4 | – | 31.1 | 5.06 | 3.2 | 9.6 | 8.25 | CCCCC/C=C\C/C=C\CCCCCCC/C=C1/CC(CO)(COC(=O)C(C)(C)C)OC1=O (configuration not stated) |
| 12.6 | 1.8 | – | 38.7 | 7.12 | 1.1 | 34.6 | 8.01 | CCCCCCCCC#CCCCCCCCC(=O)OCC1(CO)C/C(=C/CC(C)C)C(=O)O1 (configuration not stated) |
| 9.8 | 0.7 | – | 44.8 | 13.4 | 1.1 | 40.3 | 7.82 | CCCCCCC#CC#CCCCCCCCC(=O)OCC1(CO)C/C(=C/CC(C)C)C(=O)O1 (configuration not stated) |
